Measurements published in the EternaBench riboswitch data.

System: MS2 coat protein
Test: apparent Kd, MS2 coat protein; higher = weaker binding; RNA-MaP array; FMN 200 µM where present
Procedure, shortened: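 Green signal from SNAP-549-labelled MS2 coat protein was normalised to red-channel RNA signal and to the median Fmax of control clusters. The protein was titrated from 0.7 or 1.5 nM, doubling to 3 µM, without and then with constant ligand, over designs transcribed by stalled E. coli RNA polymerase on Illumina sequencing-chip clusters, in 100 mM Tris-HCl pH 7.5, 80 mM KCl, 4 mM MgCl2, BSA, DTT, yeast tRNA and Tween-20. The apparent Kd is the median of filtered per-cluster binding-curve fits.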

[1] = designed as: ON switch for flavin mononucleotide, no ligand
[2] = ligand present: flavin mononucleotide, designed as: ON switch for flavin mononucleotide
[3] = designed as: OFF switch for flavin mononucleotide, no ligand
[4] = ligand present: flavin mononucleotide, designed as: OFF switch for flavin mononucleotide

Row | Sequence | apparent Kd [1] [µM] | apparent Kd [2] [µM] | apparent Kd [3] [µM] | apparent Kd [4] [µM]
1 | UUGGACGUCGUAGGAUAUGUAGGAUAUUCCUACAUGAGGAUCACCCAUGUUGACAUGGAAGAAGGACAGAAGGUCGAUGUCCAU | 0.602 | 0.00986 | – | –
2 | UACUGGUGUGAGAAGGGACAUAUCUCCAUGAGGGCAGGGCGAUUAGAGAAGUCAGGAUAUCACAUGAGGAUCACCCAUGUGACA | – | – | 0.00814 | 0.00851
3 | AUUUUAUAAUAGAAGGUAGACUUCAUGAGGAUCACCCAUGUGUUGGUACUAAGGAUAUGUAAUAACAUGAGGAUCACCCAUGUC | 0.0533 | 0.0517 | – | –
4 | GUAUCUUAUGAGAAGGCGAUCAUGAAACAUGAUCGAGGAUAUCAUGUAAACAUGAGGAUCACCCAUGUAUGGGUAUUAUGGUAC | 0.179 | 0.0719 | – | –
5 | CUUAAACAUGAGGAUCACCCAUGUCAGGAUAUGAUACUAUGUACUUCGGUACAUAGUAUCAGAAGGGAUAUAAA | – | – | 0.0342 | 0.0335
6 | CCGGAAAUGAAGGAUAUAGGCGUCGAUAGACUCCUAGAAGGUCAUACAUGAGGAUCACCCAUGUGUCCUACCGG | – | – | 0.0165 | 0.0298
7 | UCGUUUAUACAAGGAUAUCAAUUAUAGCUAAAUUUAACAUGAGGAUCACCCAUGUAACUAUGGAGUGAGAAGGUGUAAUGACUU | 0.401 | 0.251 | – | –
8 | UGUCGGAGCAGAGGAUAUUACAUGAGGAUCACCCAUGUAUGAACCAAUAGCUGGAAACAGCAAUGUAAGAAGGCUGCUCCGACA | – | – | 0.0375 | 0.531
9 | UGAUAGGACAGAGGAUAUGCCGAUAGGCUCUACUAUCGAAGAAUCCUCACAUGAGGAUCACCCAUGUAGAAGGCUGUCCUAUCU | – | – | 0.0191 | 0.048
10 | UUACUCAUGUAAGGAUAUGCAGCCGUUUCGGCUGCAGAAGGUACUAUAAUACAUGAGGAUCACCCAUGUCUUUUUAAUUUGUAC | 0.0357 | 0.0232 | – | –
11 | AUUCAGCGGAACUUGACAUCCCUACAUGAGGAUCACCCAUGUCAGGAUAUAUGCUCUCGAGCUGCAUAGAAGGGACAUAGUGGG | – | – | 0.0482 | 0.067
12 | UUCGUGCAGCUUUGCUGUAUGCGUACAUGAGGAUCACCCAUGUAGGAUAUGGUAGGCUUUGCUUACUAGAAGGAUAGUGUGAUC | – | – | 0.097 | 0.0403
13 | AGGUACAUGAGGAUCACCCAUGUAAGAGCCCUCAUGCGAUGUAGAAGGAUAAUGCGAGAAGUGCUAUAGGAUAUACAUGAGAAA | – | – | 0.14 | 0.143
14 | GUAGCAUACCGAGGAUAUUCAUAUCGUAAUCGAACAUGAGGAUCACCCAUGUGGCGAAAGCCUUGGGAGAAGGCGGAAUGCUAC | 0.36 | 0.0259 | – | –
15 | UGCGGAAGAGGAUAUACGUAGAACUAGGUUCAUGUAAAACUACAUGAGGAUCACCCAUGUAGAAGGCUUUCGCU | – | – | 0.0159 | 0.0204
16 | ACCUCACAUGAGGAUCACCCAUGUAAGGAUAUCUUCGCUUUGACGUUGUUCUAUGCGAAGAGAAGGUACACGGC | – | – | 0.0283 | 0.111
17 | CUUUUGUGAGGAUAUCAGUAGUAAAAAAAUAAAAUUACUACUGAGAAGGUACAUGAGGAUCACCCAUGUUCCUC | – | – | 0.0142 | 0.0176
18 | UGAGCCUCGUGAGGAUAUACAUGAGGAUCACCCAUGUAAUAAAGUGAACGGAGGAAACUCCGAAUGUAGAAGGCACGAGGCUCA | – | – | 0.0479 | 0.443
19 | AGUCAUACAGGAUAUACAUGAGGAUCACCCAUGUUUAUCCUAAAAUAAAAAACCUCAUGUAGAAGGGUAUGACA | – | – | 0.0194 | 0.0135
20 | GCCUUACAUGAGGAUCACCCAUGUCAGGAUAUGUCAGAGUAGGUAAAACACCACUCUAAUAGAAGGGACAUGCA | – | – | 0.0168 | 0.0286
21 | ACAUGAUAUGUAGGAUAUCACAACUUGUGUUAUAAAAUUGUAUUUUAGGAUUGAGAAGGACAUUUACAUGAGGAUCACCCAUGU | – | – | 0.0155 | 0.0128
22 | UAUUAAUACGAAGGAUAUGGUUACAUGAGGAUCACCCAUGUAUGUAUUUUGAUCUAAUUAUUUAACCAGAAGGUCGAAUAUAAA | – | – | 0.0355 | 0.0785
23 | CCCUCACAUGAGGAUCACCCAUGUCAGGAUAUUCAAAGCGCAAAUGCGCCAAAUGCAGGAAGAAGGGACGUGCC | – | – | 0.0151 | 0.0205
24 | AUUUUGUGAGGAUAUUAGUUUUAUGAUUGGAGGAGUUUGGCUGAGAAGGCACAUGAGGAUCACCCAUGUAAAUC | – | – | 0.0353 | 0.0411
25 | CCGGUAAAGGAGGAUAUAGGAGUCGAUAGACACCUAGAAGGCCUGACAUGAGGAUCACCCAUGUGUCCUUCCGG | – | – | 0.0177 | 0.0767
26 | GCUAUCGAUGUAGGAUAUGCUAGGGAAACCCUGGCAGAAGGACAUGAGGAUCACCCAUGUCAAUGGAUGGAGAGAAGAGAUGGC | – | – | 0.0256 | 0.0743
27 | ACUAGAUGAGGAUAUGCAUAUUUUCGUGUUCUUCUAGGUUAACAUGAGGAUCACCCAUGUAGAAGGCGUCUAUU | – | – | 0.0206 | 0.038
28 | GACUGGCAGCUAGGAUAUGGGCGAUCACAUGAGGAUCACCCAUGUCAACAUCAAAACAAGAUUAACCAGAAGGAGCCGCGGGCU | 0.0173 | 0.0497 | – | –

Row | Sequence | apparent Kd [1] [µM] | apparent Kd [2] [µM] | apparent Kd [3] [µM] | apparent Kd [4] [µM]
29 | GCCAUCGCAUGAGGAUAUGCUCCCGUUUCGGGAGCAGAAGGCAUGUCACAAGACAUGAGGAUCACCCAUGUAGAUAAGAUGGCA | 0.257 | 0.00949 | – | –
30 | AAUAACAGAGGAUAUACUAUUUUAUGUGUUUGUUAUUUUAAACAUGAGGAUCACCCAUGUAGAAGGCUGAUUAA | – | – | 0.042 | 0.0447
31 | CCAUUCAGAGGAUAUGCGCAUAGAUAAGACUUUUUUUCUUAACAUGAGGAUCACCCAUGUAGAAGGCUGUAACC | – | – | 0.0197 | 0.0186
32 | AUAUGAAAGAUAGGAUAUACUGAGGUUGAAUGGGUAGAAGGAUCGAUAGGGAAGAAUACAUGAGGAUCACCCAUGUUGUGGAUU | 0.0817 | 0.0519 | – | –
33 | GGAUAGGACAGAGGAUAUACGGAUAGGAUCUACUAUCUUCCUUAAAUAACAUGAGGAUCACCCAUGUAGAAGGCUGUCCUAUCG | – | – | 0.0186 | 0.0679
34 | GGUGCGAUGUAGAAGGCAGAUCUGAUUCAGAUCUGAGGAUAUACAUGAGGAUCACCCAUGUUACGCACCAGCACGAGAGUGCAA | – | – | 0.00618 | 0.0111
35 | GAGCGAAAGCUCAAUGUCGAUAGCAGAAGGACAUCCAACAACAUGAAAACAUGAGGAUCACCCAUGUAGGAUAUGCUAUCGACU | – | – | 0.0068 | 0.0074
36 | GAGUAGUUGGAAGGAUAUCGAUUGUUAUAGAAUCGAGAAGGUCCUAACAUGAGGAUCACCCAUGUAGGACUAUUCCUGUGUAUC | 0.0113 | 0.00964 | – | –
37 | UCCUGGCGAGGAUAUACAAUGUUUUUCGCGUUUUGUUUCGAACAUGAGGAUCACCCAUGUAGAAGGUGCUACUG | – | – | 0.0383 | 0.041
38 | GUAGUACAUGAGGAUCACCCAUGUGUGGGCGCGUGAGGAUAUGUCCGUACCUGGCGUACGAUAGAAGGCAUGGUGC | 0.0533 | 0.0284 | – | –
39 | AAUAAACUCACAGGAUAUAGCAGAGGUCGCCUGAACUUACAGGCGACUAUGCUAGAAGGGUGACCACAUGAGGAUCACCCAUGU | 0.974 | 0.17 | – | –
40 | UUAAUUAACAAGAAGGCUAACAUGAGGAUCACCCAUGUUGUACAUGGAUAUAGAGGAUAUUGCUAAUAAUUAUUUAUCUUAAUU | – | – | 0.0253 | 0.0194
41 | CUUUUGUGAGGAUAUUCGUAGUAAAUAAAUAAAAUUAUUACGGAGAAGGCACAUGAGGAUCACCCAUGUUCCUU | – | – | 0.0171 | 0.0503
42 | UGAUCCCAUGUCAGGAUAUAGAGGCGGUAGCCUGGCUAGAAGGGACAUGAGGAUCACCCAUGUCGGUUCUUGCC | – | – | 0.0355 | 0.0213
43 | CAGACACAUCUAGGAUAUGGUGAUGCUCAAAACACAUGAGGAUCACCCAUGUAGCCUGUGUAUAAUCAGAAGGAGAACCGUGUA | 0.0846 | 0.5 | – | –
44 | UAUGUACGAGGAUAUACAUAGAUACAGAUACAUGUAGACGUACAUGAGGAUCACCCAUGUAGAAGGCGUAUAUA | – | – | 0.101 | 0.122
45 | AUACAUGAGGAUCACCCAUGUUACAUGGCCUUGAUAGAUUGUAGAAGGAUGUUAUUAUUUUUUUCAUAGGAUAUACUAUUUAGU | – | – | 0.12 | 0.105
46 | AAUAUGUUGCAGAAGGUUAUAUUUUUUUAGUACCUCAUGACAUGAGGAUCACCCAUGUAUUUGUUGAAGGAUAUGCAAUAUAUU | – | – | 0.0231 | 0.0208
47 | GGUAUUCGAGGAUAUCGCAAACGAGACAUGAGGAUCACCCAUGUCCCUCAUGCUUGUCGGCGAGAAGGCGACAAGC | – | – | 0.0148 | 0.0177
48 | UUGGUUGUCGUAGGAUAUGUAGGAUAUUCCUACAUGAGGAUCACCCAUGUUCGCAUGGAAGAAGGACGGAAGGACGAUGACCAA | 0.233 | 0.153 | – | –
49 | CACAAGAAAGUCGAAGGUUGAAGUAGAAGGUCUAUAACAUGACAUGAGGAUCACCCAUGUGCCAAGAAGGAUAUGCUUUAAUCG | – | – | 0.00797 | 0.00653
50 | GGGCCCGGAGGAUAUACAUGAGGAUCACCCAUGUACCCGGGCCCUAUUGGGUUUGGGUGUAGAAGGCCGGGCCC | – | – | 0.015 | 0.0153
51 | UUUCUUGGGCAAGGAUAUCCUGUGCGGUUCCGGCUCGUGUCUGUCACAUGAGGAUCACCCAUGUGGGAGAAGGUGCCUGCGGUU | – | – | 0.00626 | 0.00664
52 | CCAUGACAAAGUCAUGGAUAACGAACAUGAGGAUCACCCAUGUAGGAUAUGCUACUCAAAGAGUAGCAGAAGGACAUGUGCCUU | – | – | 0.0361 | 0.263
53 | CGCCUGUGAGGAUAUCCAUCUGGAUCAGACUAGAUCCUGAUGGAGAAGGCACAUGAGGAUCACCCAUGUCGGCG | – | – | 0.0231 | 0.0224
54 | GUCAGCUCGUGAGGAUAUACGUCACUGCUUCGGCAGUGAAAUUUCCUCACAUGAGGAUCACCCAUGUAGAAGGCACGAGCUGAU | – | – | 0.0115 | 0.208
55 | CUUCAGUCAGGAUAUGUUAAUCUCGCCACUCCGCGAGCCGGACAGAAGGGACAUGAGGAUCACCCAUGUUAAAC | – | – | 0.0295 | 0.0219
